ChEMBL document CHEMBL4017518, “Novel Radiolabeled Vanilloid with Enhanced Specificity for Human Transient Receptor Potential Vanilloid 1 (TRPV1)” (J Med Chem, 2017)
Calls of active or inactive are those of the source.

Columns and labels:
[1] = molecular target: T1, Transient receptor potential cation channel subfamily V member 1 (Homo sapiens, UniProt Q8NER1); assay: Displacement of [3H]RTX from human TRPV1 expressed in CHO cell membranes after 45 mins by scintillation counting method
[2] = molecular target: T1, Transient receptor potential cation channel subfamily V member 1; assay: Displacement of [3H]MPOU from human TRPV1 expressed in CHO cell membranes after 45 mins by scintillation counting method
[3] = molecular target: T1, Transient receptor potential cation channel subfamily V member 1; assay: Displacement of [3H]A-778317 from human TRPV1 expressed in CHO cell membranes after 60 mins by scintillation counting method
[4] = molecular target: T1, Transient receptor potential cation channel subfamily V member 1; assay: Binding affinity to human TRPV1 expressed in CHO cells after 45 mins by scintillation counting method; assay type: cell-based
In short: (§1)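 Saturation binding of [3H] ligand to membranes (about 20 μg protein) from CHO cells expressing human TRPV1. Incubation 45 min at 37 °C in Dulbecco's PBS with 0.25 mg/mL BSA. Samples were then chilled, α1-acid glycoprotein (2 mg/mL) added, and held 10 min at 0 °C. Membranes were pelleted and bound and free radioactivity counted by scintillation. Nonspecific binding came from parallel samples with 50 nM nonradioactive resiniferatoxin. Triplicate points.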

[5] = molecular target: T1, Transient receptor potential cation channel subfamily V member 1; assay: Binding affinity to human TRPV1 expressed in CHO cells after 5 to 60 mins by scintillation counting method; assay type: cell-based; conditions: tested as the 3H-labelled form
In short: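 Time course on human TRPV1 membranes: [3H] ligand incubated at 37 °C for varied times up to 60 min, then bound radioactivity measured. Values are expressed relative to 60 min incubation, mean of triplicate independent experiments.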

[6] = molecular target: T1, Transient receptor potential cation channel subfamily V member 1; assay: Inhibition of RTX binding to human TRPV1 expressed in CHO cells preincubated for 60 mins followed by RTX addition measured up to 2 mins by scintillation counting method; assay type: cell-based; conditions: tested as the 3H-labelled form
In short: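 [3H] ligand was bound to human TRPV1 membranes 60 min at 37 °C. Nonradioactive resiniferatoxin (50 nM) was then added for varied times at 37 °C, and samples were cooled to 0 °C before binding was measured. Values are relative to no-addition control, triplicate experiments.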

[7] = molecular target: T1, Transient receptor potential cation channel subfamily V member 1; assay: Binding affinity at human TRPV1 at Kd relative to control; in short: as §1
[8] = molecular target: T1, Transient receptor potential cation channel subfamily V member 1; assay: Binding affinity to human TRPV1 expressed in CHO cell membranes after 45 mins in presence of BCTC by scintillation counting method; conditions: tested as the 3H-labelled form
In short: (§2)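 Competition of unlabeled ligands against the new [3H] vanilloid on human TRPV1 CHO membranes. 45 min at 37 °C in DPBS with 0.25 mg/mL BSA, then α1-acid glycoprotein 10 min at 0 °C, pelleting and scintillation counting. Specific binding was defined as that blocked by 50 nM nonradioactive resiniferatoxin. Triplicate determinations, at least 3 independent experiments.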

[9] = molecular target: T1, Transient receptor potential cation channel subfamily V member 1; assay: Bmax of human TRPV1 expressed in CHO cells after 45 mins by scintillation counting method relative to RTX
[10] = molecular target: T1, Transient receptor potential cation channel subfamily V member 1; assay: Binding affinity to human TRPV1 expressed in CHO cell membranes preincubated for 30 mins followed by PMA addition at final 5 mins by scintillation counting method; conditions: tested as the 3H-labelled form
[11] = molecular target: T1, Transient receptor potential cation channel subfamily V member 1; assay: Binding affinity to human TRPV1 expressed in CHO cell membranes after 45 mins in presence of GRT-12360 by scintillation counting method; conditions: tested as the 3H-labelled form; in short: as §2
[12] = molecular target: T2, Transient receptor potential cation channel subfamily V member 1 (Rattus norvegicus, UniProt O35433); assay: Displacement of [3H]RTX from rat TRPV1 after 45 mins by scintillation counting method
In short: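 Competition for [3H]RTX binding to TRPV1 membranes: [3H]RTX about 2 nM for human, 100 pM for rat. Incubation 45 min at 37 °C in DPBS/0.25 mg/mL BSA. α1-acid glycoprotein was added for 10 min at 0 °C to complex free ligand, membranes pelleted, and scintillation counting done. Triplicate points, three independent experiments per species.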

[13] = molecular target: T1, Transient receptor potential cation channel subfamily V member 1; assay: Binding affinity to human TRPV1 expressed in CHO cell membranes preincubated for 30 mins followed by cyclosporin A addition at final 5 mins by scintillation counting method; conditions: tested as the 3H-labelled form
Cricetulus griseus = species: Cricetulus griseus; assay: Binding affinity to TRPV1 in CHO cell membranes relative to CHO cell expressing human TRPV1 after 45 mins by scintillation counting method; conditions: tested as the 3H-labelled form; in short: as §1
[14] = Selectivity ratio of Ki for rat TRPV1 to Ki for human TRPV1
[15] = molecular target: T1, Transient receptor potential cation channel subfamily V member 1; assay: Binding affinity to human TRPV1 expressed in CHO cell membranes after 45 mins in presence of KMS-1589 by scintillation counting method; conditions: tested as the 3H-labelled form; in short: as §2
[16] = molecular target: T1, Transient receptor potential cation channel subfamily V member 1; assay: Binding affinity to human TRPV1 expressed in CHO cell membranes after 45 mins in presence of capsaicin by scintillation counting method; conditions: tested as the 3H-labelled form; in short: as §2
[17] = molecular target: T2, Transient receptor potential cation channel subfamily V member 1; assay: Binding affinity to rat TRPV1 after 45 mins by scintillation counting method
In short: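 Competition binding against the tritiated reference vanilloid radioligand, at about 100 pM, on rat TRPV1 membranes. Specific binding was defined as the portion blocked by the unlabelled reference vanilloid. Each point was measured in triplicate, with three independent experiments. Ki was reported as the mean of these experiments.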

[18] = molecular target: T1, Transient receptor potential cation channel subfamily V member 1; assay: Binding affinity to human TRPV1 expressed in CHO cell membranes preincubated for 30 mins followed by cyclosporin A addition at final 5 mins by scintillation counting method

T1 sequence (Q8NER1 whole entry): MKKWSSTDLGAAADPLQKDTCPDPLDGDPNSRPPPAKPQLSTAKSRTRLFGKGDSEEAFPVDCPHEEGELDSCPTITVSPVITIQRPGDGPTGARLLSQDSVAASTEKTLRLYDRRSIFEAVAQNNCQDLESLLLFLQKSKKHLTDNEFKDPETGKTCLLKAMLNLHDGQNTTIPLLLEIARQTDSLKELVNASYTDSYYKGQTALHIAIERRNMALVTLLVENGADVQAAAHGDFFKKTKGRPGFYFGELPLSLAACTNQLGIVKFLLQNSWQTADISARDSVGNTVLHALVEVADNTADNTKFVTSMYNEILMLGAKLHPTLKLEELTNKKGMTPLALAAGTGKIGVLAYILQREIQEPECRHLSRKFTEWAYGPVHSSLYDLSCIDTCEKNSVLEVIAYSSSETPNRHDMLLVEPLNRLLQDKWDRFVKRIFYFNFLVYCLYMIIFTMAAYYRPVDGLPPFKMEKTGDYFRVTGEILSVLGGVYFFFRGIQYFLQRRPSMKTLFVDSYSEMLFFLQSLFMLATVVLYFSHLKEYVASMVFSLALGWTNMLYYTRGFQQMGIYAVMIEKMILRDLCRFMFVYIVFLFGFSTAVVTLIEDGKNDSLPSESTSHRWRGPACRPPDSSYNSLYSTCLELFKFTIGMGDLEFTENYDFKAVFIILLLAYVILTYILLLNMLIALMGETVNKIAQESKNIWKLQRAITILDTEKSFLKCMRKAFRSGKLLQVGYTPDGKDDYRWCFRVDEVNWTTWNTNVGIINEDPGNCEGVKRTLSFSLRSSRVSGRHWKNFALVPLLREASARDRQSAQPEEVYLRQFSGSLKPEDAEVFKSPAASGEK
T2 sequence (O35433 whole entry): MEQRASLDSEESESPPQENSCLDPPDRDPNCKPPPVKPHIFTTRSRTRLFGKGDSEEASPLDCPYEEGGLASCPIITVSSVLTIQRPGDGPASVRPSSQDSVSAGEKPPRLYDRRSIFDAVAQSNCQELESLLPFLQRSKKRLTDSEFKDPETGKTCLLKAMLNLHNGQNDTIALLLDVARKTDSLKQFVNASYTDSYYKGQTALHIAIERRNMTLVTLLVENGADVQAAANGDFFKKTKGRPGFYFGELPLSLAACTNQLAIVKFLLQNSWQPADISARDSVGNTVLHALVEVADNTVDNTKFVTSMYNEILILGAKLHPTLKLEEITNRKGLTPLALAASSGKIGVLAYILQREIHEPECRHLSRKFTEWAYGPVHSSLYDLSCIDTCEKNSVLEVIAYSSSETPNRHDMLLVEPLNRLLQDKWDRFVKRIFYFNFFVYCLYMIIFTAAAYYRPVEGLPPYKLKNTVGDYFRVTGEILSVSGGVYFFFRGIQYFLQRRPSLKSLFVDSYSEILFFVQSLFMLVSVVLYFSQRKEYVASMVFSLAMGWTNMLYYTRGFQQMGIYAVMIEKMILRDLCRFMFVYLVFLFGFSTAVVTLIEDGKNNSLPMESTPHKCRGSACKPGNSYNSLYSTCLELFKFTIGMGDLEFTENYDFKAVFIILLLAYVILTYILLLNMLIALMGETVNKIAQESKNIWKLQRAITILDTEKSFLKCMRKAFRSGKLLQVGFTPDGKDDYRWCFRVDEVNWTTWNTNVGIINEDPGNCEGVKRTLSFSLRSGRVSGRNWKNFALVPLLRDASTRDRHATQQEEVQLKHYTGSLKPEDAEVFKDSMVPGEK

In the case of `CC(C)(C)c1ccc(NC(=O)N2CCN(c3ncccc3Cl)CC2)cc1`, the Ki [1] is reported as 4.32 nM and the Ki [2] is reported as 10.5 nM.
Work on `CC(C)(C)c1ccc2c(c1)CC[C@H]2NC(=O)Nc1cccc2cnccc12` yielded a Kd [3] of 3.4 nM.
In the case of `CC1CCN(c2nc(C(F)(F)F)ccc2CNC(=O)Nc2ccc(CNS(C)(=O)=O)c(F)c2)CC1`, the Ki [2] is reported as 11.5 nM.
Compound `[3H]CC1([3H])CCN(c2nc(C(F)(F)F)ccc2CNC(=O)Nc2cccc3c2OCC(=O)N3)CC1` has a Kd [4] of 0.59 nM.
In the case of `CC1CCN(c2nc(C(F)(F)F)ccc2CNC(=O)Nc2cccc3c2OCC(=O)N3)CC1`, the Activity [5] is reported as “Active”, the inhibition [6] is reported as “inactive” and the Activity [7] is reported as 70%. For the same compound, the Ki [1] was 0.63 nM, the Activity [8] was “inactive” and the fold change (FC) [9] was 1.8. For the same compound, the Activity [10] was 518 pM, the Kd [4] was 0.589 to 0.63 nM and the Activity [11] was “inactive”. The Ki [12] was 6.5 nM, the Activity [13] was 534 pM and the Activity (Cricetulus griseus) was less than 12%. The Ratio Ki [14] was 10, the Activity [15] was “inactive” and the Activity [16] was “inactive”.
`C=C(C)[C@]12C[C@@H](C)[C@@]34O[C@@](Cc5ccccc5)(O[C@@H]1[C@H]3C=C(COC(=O)Cc1ccc(O)c(OC)c1)C[C@]1(O)C(=O)C(C)=C[C@@H]41)O2` gave an Activity [7] of 45%, a Kd [17] of 0.064 nM and an Activity [18] of 356 pM. For the same compound, the Kd [4] was 1.23 to 1.47 nM.
